Source: ChEMBL document CHEMBL3751842, “Novel triazolothiadiazines act as potent anticancer agents in liver cancer cells through Akt and ASK-1 proteins” (Bioorg Med Chem, 2016)
Calls of active or inactive are those of the source. The rule behind the calls is not given here.

What was measured:
[1] = Cytotoxicity against human HuH7 cells assessed as growth inhibition after 72 hrs by sulforhodamine B assay; format: functional, cell-based, Huh-7
Summary of the method: (§1)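 Cells were grown at 37°C, 5% CO2 in DMEM with 10% FBS. They were seeded at 1000–3000 cells/well, grown 24 h, then exposed to compound at 2.5–40 µM for 72 h. Cells were fixed in 10% TCA for 1 h at 4°C, stained with 0.4% SRB in 1% acetic acid for 10 min, and the dye solubilized in 10 mM Tris. Absorbance was read at 515 nm; runs were in triplicate; IC50 was calculated, with fits of R2 0.8–1 accepted.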

MCF7 = experiment: Cytotoxicity against human MCF7 cells assessed as growth inhibition after 72 hrs by sulforhodamine B assay; format: functional, cell-based; summary of the method: as §1
[2] = Cytotoxicity against human HCT116 cells assessed as growth inhibition after 72 hrs by sulforhodamine B assay; format: functional, cell-based, HCT-116; summary of the method: as §1
HepG2 = experiment: Cytotoxicity against human HepG2 cells assessed as growth inhibition after 72 hrs by sulforhodamine B assay; format: functional, cell-based; summary of the method: as §1
[3] = Cytotoxicity against human Mahlavu cells assessed as growth inhibition after 72 hrs by sulforhodamine B assay; format: functional, cell-based; summary of the method: as §1
Huh-7 [4] = experiment: Induction of apoptosis in human HuH7 cells assessed as nuclear condensation at 10 uM after 48 hrs by Hoechst 33258 staining-based immunofluorescence microscopy; format: functional, cell-based
Summary of the method: (§2)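 Cells on coverslips were incubated overnight, then treated with 10 µM compound or DMSO for 48 h. They were washed in ice-cold PBS, fixed in cold methanol for 10 min, and stained with 1 µg/mL Hoechst 33258 for 5 min in the dark. Nuclei were examined by fluorescence microscopy with a 40x objective.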

[5] = Cytotoxicity against human SNU475 cells assessed as growth inhibition after 72 hrs by sulforhodamine B assay; format: functional, cell-based, SNU-475; summary of the method: as §1
[6] = Cytotoxicity against human FOCUS cells assessed as growth inhibition after 72 hrs by sulforhodamine B assay; format: functional, cell-based; summary of the method: as §1
Huh-7 [7] = experiment: Induction of apoptosis in human HuH7 cells assessed as horseshoe nuclear structure at 10 uM after 48 hrs by Hoechst 33258 staining-based immunofluorescence microscopy; format: functional, cell-based; summary of the method: as §2
Huh-7 [8] = experiment: Induction of cell cycle arrest in human HuH7 cells assessed as accumulation at subG1 phase at 10 uM after 24 to 48 hrs by propidium iodide staining based FACS analysis; format: functional
Summary of the method: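 Huh7 cells were seeded at 300,000 per 100-mm dish. After 24 h they were treated with 10 µM compound or DMSO for 24 h and 48 h. Cells were trypsinized, fixed in ice-cold 70% ethanol and stored at −20 °C. They were then stained with propidium iodide and cell-cycle distribution, including SubG1, was read by flow cytometry.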

Huh-7 [9] = experiment: Cytotoxicity against human HuH7 cells assessed as cell impedance at IC25 to IC100 measured every 30 mins for 72 hrs by RT-CES assay; format: functional, cell-based; details: TDE = time-dependent effect
Summary of the method: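 Huh7 cells were seeded at 1000–5000 cells/well on electrode plates. […] Impedance was read as cell index every 10 min for the first 24 h, then every 30 min, over 72 h. Data were normalized to DMSO; inhibition (%) = [1 − (CI treated/CI DMSO)] × 100. Each experiment was run at least three times.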

[10] = Cytotoxicity against human Hep3B cells assessed as growth inhibition after 72 hrs by sulforhodamine B assay; format: functional, cell-based, Hep 3B2; summary of the method: as §1
[11] = Homo sapiens, Huh-7, 72 h, read-out: IC50
[12] = Homo sapiens, MCF7, 72 h, read-out: IC50
[13] = Homo sapiens, HCT-116, 72 h, read-out: IC50
[14] = Homo sapiens, HepG2, 72 h, read-out: IC50
[15] = Homo sapiens, Mahlavu, 72 h, read-out: IC50
[16] = Homo sapiens, SNU-475, 72 h, read-out: IC50
[17] = Homo sapiens, FOCUS, 72 h, read-out: IC50
[18] = Homo sapiens, Hep3B, 72 h, read-out: IC50

**Q.** For `COc1ccc(C2=Nn3c(nnc3C(C)c3ccc4cc(OC)ccc4c3)SC2)cc1` (stereo not drawn), which IC50 [1, 11] is on record?
**A.** 8.5 µM

**Q.** What about the IC50 (MCF7; [12]) of the same compound?
**A.** 6.6 µM

**Q.** And the IC50 [2, 13]?
**A.** 6.5 µM

**Q.** What does the source list for `CC(C)Cc1ccc(C(C)c2nnc3n2N=C(c2ccc(Br)cc2)CS3)cc1` (stereo not drawn)?
**A.** IC50 (HepG2; [14]): 6.4 µM; IC50 [3, 15]: 8.9 µM; Activity (Huh-7 [4]): Active; IC50 [5, 16]: 10.1 µM; IC50 [6, 17]: 5.9 µM; Activity (Huh-7 [7]): Active; Activity (Huh-7 [8]): Active; IC50 [1, 11]: 4.9 µM; IC50 (MCF7; [12]): 9.4 µM; IC50 [2, 13]: 7.1 µM; Activity (Huh-7 [9]): tde; IC50 [10, 18]: 8.3 µM

**Q.** Which results are given for `COc1ccc2cc([C@H](C)C(=O)O)ccc2c1` [NAPROXEN]?
**A.** IC50 (HepG2; hepg2): Not Active; IC50 ([3]; mahlavu): Not Active; IC50 ([5]; snu-475): Not Active; IC50 ([6]; focus): Not Active; IC50 ([1]; huh-7): Not Active; IC50 (MCF7; mcf7): Not Active; IC50 ([2]; hct-116): Not Active; IC50 ([10]; hep 3b2): Not Active

**Q.** For `CC(c1ccc(-c2ccccc2)c(F)c1)c1nnc2n1N=C(c1ccccc1)CS2` (stereo not drawn), which IC50 [1, 11] is on record?
**A.** 6.7 µM

**Q.** And the IC50 (MCF7; [12])?
**A.** 7.4 µM

**Q.** And the IC50 [2, 13]?
**A.** 9.7 µM

**Q.** For `COc1ccc2cc(C(C)c3n[nH]c(=S)n3N)ccc2c1` (stereo not drawn), which IC50 (HepG2; [14]) is on record?
**A.** 40 µM

**Q.** What about the IC50 ([3]; mahlavu) of the same compound?
**A.** Not Active

**Q.** What about the IC50 [5, 16] of the same compound?
**A.** 15.9 µM

**Q.** What about the IC50 ([6]; focus) of the same compound?
**A.** Not Active

**Q.** What about the IC50 [1, 11] of the same compound?
**A.** 40.8 µM

**Q.** What about the IC50 (MCF7; [12]) of the same compound?
**A.** 22.3 µM

**Q.** And the IC50 [2, 13]?
**A.** 20.2 µM

**Q.** And the IC50 [10, 18]?
**A.** 1.9 µM

**Q.** With `CC(C)Cc1ccc(C(C)c2nnc3n2N=C(c2ccc(F)cc2)CS3)cc1` (stereo not drawn) as the compound, how does the IC50 [1, 11] read?
**A.** 7.8 µM

**Q.** What about the IC50 (MCF7; [12]) of the same compound?
**A.** 8.9 µM

**Q.** What about the IC50 [2, 13] of the same compound?
**A.** 12.4 µM

**Q.** What does the source list for `CC(C)Cc1ccc(C(C)c2nnc3n2N=C(c2ccc(Cl)cc2)CS3)cc1` (stereo not drawn)?
**A.** IC50 [1, 11]: 5.7 µM; IC50 (MCF7; [12]): 8.8 µM; IC50 [2, 13]: 6.7 µM

**Q.** With `CC(C)Cc1ccc(C(C)c2nnc3n2N=C(c2ccc(C(F)(F)F)cc2)CS3)cc1` (stereo not drawn) as the compound, how does the IC50 [1, 11] read?
**A.** 8.4 µM

**Q.** What about the IC50 (MCF7; [12]) of the same compound?
**A.** 4.2 µM

**Q.** And the IC50 [2, 13]?
**A.** 6.5 µM

**Q.** With `CC(C)Cc1ccc(C(C)c2nnc3n2N=C(c2ccccc2)CS3)cc1` (stereo not drawn) as the compound, how does the IC50 [1, 11] read?
**A.** 6.1 µM

**Q.** And the IC50 (MCF7; [12])?
**A.** 9.7 µM

**Q.** What about the IC50 [2, 13] of the same compound?
**A.** 7.6 µM

**Q.** Which IC50 [1, 11] does the source give for `COc1ccc2cc(C(C)c3nnc4n3N=C(c3ccc(Cl)cc3Cl)CS4)ccc2c1` (stereo not drawn) here?
**A.** 10.7 µM

**Q.** What about the IC50 (MCF7; [12]) of the same compound?
**A.** 14.6 µM

**Q.** And the IC50 [2, 13]?
**A.** 14 µM

**Q.** Which results are given for `CC(c1ccc(-c2ccccc2)c(F)c1)c1n[nH]c(=S)n1N` (stereo not drawn)?
**A.** IC50 (HepG2; [14]): 21.4 µM; IC50 ([3]; mahlavu): Not Active; IC50 ([5]; snu-475): Not Active; IC50 ([6]; focus): Not Active; IC50 [1, 11]: 43.1 µM; IC50 (MCF7; mcf7): Not Active; IC50 ([2]; hct-116): Not Active; IC50 ([10]; hep 3b2): Not Active

**Q.** What does the source list for `COc1ccc2cc(C(C)c3nnc4n3N=C(c3ccc(F)cc3)CS4)ccc2c1` (stereo not drawn)?
**A.** IC50 [1, 11]: 7 µM; IC50 (MCF7; [12]): 15.8 µM; IC50 [2, 13]: 13.1 µM

**Q.** Which IC50 [1, 11] does the source give for `COc1ccc2cc(C(C)c3nnc4n3N=C(c3ccc(Br)cc3)CS4)ccc2c1` (stereo not drawn) here?
**A.** 9.3 µM

**Q.** What about the IC50 (MCF7; [12]) of the same compound?
**A.** 11.5 µM

**Q.** And the IC50 [2, 13]?
**A.** 11.7 µM

**Q.** Which results are given for `CC(c1ccc(-c2ccccc2)c(F)c1)c1nnc2n1N=C(c1ccc(C(F)(F)F)cc1)CS2` (stereo not drawn)?
**A.** IC50 [1, 11]: 9.4 µM; IC50 (MCF7; [12]): 4.3 µM; IC50 [2, 13]: 6.1 µM

**Q.** For `COc1ccc2cc(C(C)c3nnc4n3N=C(c3ccc([N+](=O)[O-])cc3)CS4)ccc2c1` (stereo not drawn), which IC50 [1, 11] is on record?
**A.** 14.7 µM

**Q.** And the IC50 (MCF7; [12])?
**A.** 18.8 µM

**Q.** What about the IC50 [2, 13] of the same compound?
**A.** 15.1 µM

**Q.** With `CC(c1ccc(-c2ccccc2)c(F)c1)c1nnc2n1N=C(c1ccc(Cl)cc1Cl)CS2` (stereo not drawn) as the compound, how does the IC50 (HepG2; [14]) read?
**A.** 8.6 µM

**Q.** What about the IC50 [3, 15] of the same compound?
**A.** 6.6 µM

**Q.** And the Activity (Huh-7 [4])?
**A.** Active

**Q.** What about the IC50 [5, 16] of the same compound?
**A.** 4.7 µM

**Q.** And the IC50 [6, 17]?
**A.** 5.4 µM

**Q.** What about the Activity (Huh-7 [7]) of the same compound?
**A.** Active

**Q.** And the IC50 [1, 11]?
**A.** 3.7 µM

**Q.** And the IC50 (MCF7; [12])?
**A.** 7.6 µM

**Q.** What about the IC50 [2, 13] of the same compound?
**A.** 6.9 µM

**Q.** And the Activity (Huh-7 [9])?
**A.** tde

**Q.** What about the IC50 [10, 18] of the same compound?
**A.** 4.2 µM

**Q.** Which IC50 [1, 11] does the source give for `COc1ccc2cc(C(C)c3nnc4n3N=C(c3ccc(C(F)(F)F)cc3)CS4)ccc2c1` (stereo not drawn) here?
**A.** 14.8 µM

**Q.** And the IC50 (MCF7; [12])?
**A.** 6.9 µM

**Q.** What about the IC50 [2, 13] of the same compound?
**A.** 10.8 µM
